What was measured:
[1] = test system: MCF7 cells; experiment: MTT assay, MCF7 cell proliferation; assay type: cell-based; conditions: Homo sapiens, MCF7, 24 h, read-out: IC50, MCF7 cell proliferation
How it was run: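 MCF7 cells were grown in DMEM or RPMI-1640 with 10% FBS at 37 °C and 5% CO2, then seeded in 96-well plates. Test compound was added at various amounts, with DMSO as vehicle, for 24 h. MTT (5 mg/mL stock) was added for 4 h, then SDS-HCl overnight. A570 was read and IC50 calculated by the plate reader. Values are mean ± SD of triplicate assays.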

[2] = molecular target: T1, STEP (Homo sapiens, UniProt P54829); experiment: PTP activity assay; assay type: biochemical
T1 sequence (P54829 300-555 limits assumed): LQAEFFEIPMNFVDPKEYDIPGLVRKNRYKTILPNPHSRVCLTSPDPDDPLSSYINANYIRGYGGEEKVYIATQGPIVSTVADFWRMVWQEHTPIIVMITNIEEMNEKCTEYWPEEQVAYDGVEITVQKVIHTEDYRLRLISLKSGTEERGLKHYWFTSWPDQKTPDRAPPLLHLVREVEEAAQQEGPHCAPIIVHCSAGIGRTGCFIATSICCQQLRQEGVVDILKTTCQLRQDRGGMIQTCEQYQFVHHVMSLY
How it was run: (§1)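 Human catalytic domains were His-tagged, expressed in E. coli BL21(DE3) with 0.4 mM IPTG overnight at 20 °C, and purified under native conditions. The pNPP hydrolysis buffer was 10 mM NaAc-HAc, 1 mM EDTA, 1 mM DTT, pH 5.5, with 0.1 vol % test compound or DMSO at 37 °C. A405 was read every 20 s for 30 min.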

[3] = test system: MCF7 cells; experiment: RNA sequencing assay of treated MCF7 cells; assay type: cell-based, Human; conditions: vs control, three repeats
How it was run: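 MCF7 cells were treated with test compound alongside a control group, three repeats per group. Libraries were prepared with NEBNext Ultra and sequenced on an Illumina HiSeq. Differential expression used DESeq/Cuffdiff with cutoffs of log2 fold change >1 or […], Q value <0.05 and FPKM >1.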

[4] = test system: c-JUN; experiment: Western blotting of c-JUN in MCF7 cells; assay type: cell-based, Human; conditions: MCF7 cells, 1.5, 7.5 and 15 μM, 24 h
How it was run: (§2)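 MCF7 cells were treated for 24 h with 0, 1.5, 7.5 or 15 μM test compound. Lysates were immunoblotted with antibodies to c-JUN, p-ERK and total ERK, with GAPDH as internal control.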

[5] = molecular target: T2, PTP1B (Homo sapiens, UniProt P18031); experiment: PTP activity assay; assay type: biochemical; conditions: for inhibition type (Lineweaver–Burk plot), PTP1B: Lineweaver–Burk plot analysis
T2 sequence (P18031 3-277 limits assumed): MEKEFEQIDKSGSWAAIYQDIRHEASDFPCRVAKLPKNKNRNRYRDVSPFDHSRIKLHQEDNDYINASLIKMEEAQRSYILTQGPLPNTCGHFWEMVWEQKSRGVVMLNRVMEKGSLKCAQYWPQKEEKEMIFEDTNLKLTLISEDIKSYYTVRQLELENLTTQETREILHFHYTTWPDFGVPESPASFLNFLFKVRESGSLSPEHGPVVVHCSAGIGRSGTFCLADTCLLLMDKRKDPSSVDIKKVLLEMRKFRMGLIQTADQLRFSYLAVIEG
How it was run: as §1

[6] = test system: MCF7 cells; experiment: Colony formation assay; assay type: cell-based, Human; conditions: 0.15, 0.45 and 0.75 μM, 6 days
[7] = molecular target: T3, SHP1 (Homo sapiens, UniProt P29350); experiment: PTP activity assay; assay type: biochemical; conditions: for inhibition type (Lineweaver–Burk plot), SHP1: Lineweaver–Burk plot analysis
T3 sequence (P29350 244-515 limits assumed): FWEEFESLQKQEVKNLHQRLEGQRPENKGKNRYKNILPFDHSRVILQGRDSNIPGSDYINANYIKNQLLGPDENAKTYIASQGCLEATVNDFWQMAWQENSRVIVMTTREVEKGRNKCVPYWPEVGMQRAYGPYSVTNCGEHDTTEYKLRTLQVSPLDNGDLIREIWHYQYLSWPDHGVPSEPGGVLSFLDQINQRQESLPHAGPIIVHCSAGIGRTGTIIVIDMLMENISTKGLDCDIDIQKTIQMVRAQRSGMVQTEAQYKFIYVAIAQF
How it was run: as §1

[8] = test system: p-ERK; experiment: Western blotting of ERK phosphorylation in MCF7 cells; assay type: cell-based, Human; conditions: MCF7 cells, 1.5, 7.5 and 15 μM, 24 h
How it was run: as §2

[9] = molecular target: T4, LYP (Homo sapiens, UniProt Q9Y2R2); experiment: PTP activity assay; assay type: biochemical
T4 sequence (Q9Y2R2 24-289 limits assumed): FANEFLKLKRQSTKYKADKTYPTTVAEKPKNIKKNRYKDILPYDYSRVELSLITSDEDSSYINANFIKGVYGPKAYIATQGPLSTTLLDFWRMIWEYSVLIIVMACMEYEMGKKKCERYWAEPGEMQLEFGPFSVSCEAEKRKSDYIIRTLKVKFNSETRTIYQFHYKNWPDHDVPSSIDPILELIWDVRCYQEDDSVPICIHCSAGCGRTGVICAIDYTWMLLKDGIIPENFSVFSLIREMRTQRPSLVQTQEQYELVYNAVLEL
How it was run: as §1

[10] = molecular target: T5, SHP2 (Homo sapiens, UniProt Q06124); experiment: PTP activity assay; assay type: biochemical; conditions: for inhibition type (Lineweaver–Burk plot), SHP2: Lineweaver–Burk plot analysis
T5 sequence (Q06124 247-517 limits assumed): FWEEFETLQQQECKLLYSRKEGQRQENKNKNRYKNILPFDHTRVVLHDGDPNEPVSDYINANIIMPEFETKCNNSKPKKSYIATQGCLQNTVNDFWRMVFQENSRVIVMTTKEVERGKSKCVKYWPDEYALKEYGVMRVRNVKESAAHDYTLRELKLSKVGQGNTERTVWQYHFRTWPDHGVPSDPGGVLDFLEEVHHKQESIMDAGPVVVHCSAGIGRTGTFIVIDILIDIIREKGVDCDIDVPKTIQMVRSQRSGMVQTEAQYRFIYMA
How it was run: as §1

SMILES	IC50 [1]	IC50 [2]	CXCL2 log 2 fold change [3]	CXCL3 log 2 fold change [3]	CXCL8 log 2 fold change [3]	CXCL10 log 2 fold change [3]	DDIT3 log 2 fold change [3]	GADD45A log 2 fold change [3]	IFI16 log 2 fold change [3]	IFI27 log 2 fold change [3]	IL1A log 2 fold change [3]	IL1B log 2 fold change [3]	IL6 log 2 fold change [3]	IL18 log 2 fold change [3]	IL24 log 2 fold change [3]	IL32 log 2 fold change [3]	IL33 log 2 fold change [3]	IRF1 log 2 fold change [3]	IRF7 log 2 fold change [3]	JUN log 2 fold change [3]	also measured
O=c1[nH]cc(F)c(=O)[nH]1 [5-fluorouracil, reference compound]	25.1 ± 8.8 µM																				
CC(=O)OC[C@]12Oc3c(-c4ccc(O)c5c4O[C@@]4(COC(C)=O)C(=C(O)C[C@@H](C)[C@H]4OC(C)=O)C5=O)ccc(O)c3C(=O)C1=C(O)C[C@@H](C)[C@H]2OC(C)=O [PXA, Phomoxanthone A]	16.4 ± 1.96 µM	> 150 µM	3.24	1.65	5.45	6.84	2.87	1.41	1.18	4.22	4.78	3.30	4.00	1.78	6.37	1.57	4.45	1.50	2.76	3.32	NFKB2 log 2 fold change [3]: 1.62; RELB log 2 fold change [3]: 2.43; XAF1 log 2 fold change [3]: 4.83; JUN protein expression (western blot) [4]: upregulated the JUN protein expression; IC50 [5]: 13 ± 1.13 µM; inhibition type (Lineweaver–Burk plot), PTP1B [5]: noncompetitive inhibitors; colony formation of MCF7 cells [6]: significantly reduced the colony formation; IC50 [7]: 36.5 ± 2.02 µM; inhibition type (Lineweaver–Burk plot), SHP1 [7]: competitive inhibitors; ERK phosphorylation (western blot) [8]: increased ERK phosphorylation; IC50 [9]: > 150 µM; IC50 [10]: 20.5 ± 4.45 µM; inhibition type (Lineweaver–Burk plot), SHP2 [10]: noncompetitive inhibitors
CC(=O)OC[C@]12Oc3ccc(-c4ccc(O)c5c4O[C@@]4(COC(C)=O)C(=C(O)C[C@@H](C)[C@H]4OC(C)=O)C5=O)c(O)c3C(=O)C1=C(O)C[C@@H](C)[C@H]2OC(C)=O [PXB, Phomoxanthone B]	16.2 ± 2.59 µM	> 150 µM	3.19	1.58	5.22	5.96	2.92	1.39	1.15	4.02	4.87	3.23	3.98	1.73	7.08	1.56	4.82	1.34	2.53	3.16	NFKB2 log 2 fold change [3]: 1.69; RELB log 2 fold change [3]: 2.51; XAF1 log 2 fold change [3]: 4.41; JUN protein expression (western blot) [4]: upregulated the JUN protein expression; IC50 [5]: 14.3 ± 2.2 µM; inhibition type (Lineweaver–Burk plot), PTP1B [5]: noncompetitive inhibitors; colony formation of MCF7 cells [6]: significantly reduced the colony formation; IC50 [7]: 32.1 ± 3.74 µM; inhibition type (Lineweaver–Burk plot), SHP1 [7]: competitive inhibitors; ERK phosphorylation (western blot) [8]: increased ERK phosphorylation; IC50 [9]: > 150 µM; IC50 [10]: 11.9 ± 3.02 µM; inhibition type (Lineweaver–Burk plot), SHP2 [10]: noncompetitive inhibitors

— article PMC7557999 (ACS Omega, 2020)
